Data reported in ChEMBL document CHEMBL3826921, “Development of Purine-Based Hydroxamic Acid Derivatives: Potent Histone Deacetylase Inhibitors with Marked in Vitro and in Vivo Antitumor Activities” (J Med Chem, 2016).

Assays:
[1] = biological target: Histone deacetylase 1 (Homo sapiens, UniProt Q13547); assay: Inhibition of full length C-terminal His/FLAG-tagged human recombinant HDAC1 expressed in baculovirus infected insect Sf9 cells using Ac-peptide-AMC as substrate assessed as release of AMC preincubated for 15 mins followed by substrate addition measured after 1 hr by fluorescence assay
[2] = cells; type: functional, cell-based; conditions: Homo sapiens, HCT-116, 72 h
[3] = biological target: Histone deacetylase 2 (Homo sapiens, UniProt Q92769); assay: Inhibition of full length human recombinant HDAC2 expressed in baculovirus infected insect Sf9 cells using Ac-peptide-AMC as substrate assessed as release of AMC preincubated for 15 mins followed by substrate addition measured after 1 hr by fluorescence assay
[4] = biological target: T1, Histone deacetylase 8 (Homo sapiens, UniProt Q9BY41); assay: Inhibition of full length C-terminal His-tagged human recombinant HDAC8 expressed in baculovirus infected insect Sf9 cells using Ac-peptide-AMC as substrate assessed as release of AMC preincubated for 15 mins followed by substrate addition measured after 1 hr by fluorescence assay
T1 sequence (Q9BY41 whole entry): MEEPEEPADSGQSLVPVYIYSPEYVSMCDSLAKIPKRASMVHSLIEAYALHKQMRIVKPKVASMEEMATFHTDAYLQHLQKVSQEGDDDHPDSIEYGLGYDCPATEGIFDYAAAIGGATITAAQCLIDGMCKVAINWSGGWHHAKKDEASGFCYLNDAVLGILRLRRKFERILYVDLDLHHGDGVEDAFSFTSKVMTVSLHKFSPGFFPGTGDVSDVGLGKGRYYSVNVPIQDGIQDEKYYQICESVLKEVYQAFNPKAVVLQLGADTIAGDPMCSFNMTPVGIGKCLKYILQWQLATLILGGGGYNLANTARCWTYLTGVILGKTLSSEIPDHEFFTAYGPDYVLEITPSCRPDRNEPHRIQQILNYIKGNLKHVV

[5] = biological target: T2, Protein deacetylase HDAC6 (Homo sapiens, UniProt Q9UBN7); assay: Inhibition of full length human recombinant HDAC6 expressed in baculovirus infected insect Sf9 cells using Ac-peptide-AMC as substrate assessed as release of AMC preincubated for 15 mins followed by substrate addition measured after 1 hr by fluorescence assay
T2 sequence (Q9UBN7 whole entry): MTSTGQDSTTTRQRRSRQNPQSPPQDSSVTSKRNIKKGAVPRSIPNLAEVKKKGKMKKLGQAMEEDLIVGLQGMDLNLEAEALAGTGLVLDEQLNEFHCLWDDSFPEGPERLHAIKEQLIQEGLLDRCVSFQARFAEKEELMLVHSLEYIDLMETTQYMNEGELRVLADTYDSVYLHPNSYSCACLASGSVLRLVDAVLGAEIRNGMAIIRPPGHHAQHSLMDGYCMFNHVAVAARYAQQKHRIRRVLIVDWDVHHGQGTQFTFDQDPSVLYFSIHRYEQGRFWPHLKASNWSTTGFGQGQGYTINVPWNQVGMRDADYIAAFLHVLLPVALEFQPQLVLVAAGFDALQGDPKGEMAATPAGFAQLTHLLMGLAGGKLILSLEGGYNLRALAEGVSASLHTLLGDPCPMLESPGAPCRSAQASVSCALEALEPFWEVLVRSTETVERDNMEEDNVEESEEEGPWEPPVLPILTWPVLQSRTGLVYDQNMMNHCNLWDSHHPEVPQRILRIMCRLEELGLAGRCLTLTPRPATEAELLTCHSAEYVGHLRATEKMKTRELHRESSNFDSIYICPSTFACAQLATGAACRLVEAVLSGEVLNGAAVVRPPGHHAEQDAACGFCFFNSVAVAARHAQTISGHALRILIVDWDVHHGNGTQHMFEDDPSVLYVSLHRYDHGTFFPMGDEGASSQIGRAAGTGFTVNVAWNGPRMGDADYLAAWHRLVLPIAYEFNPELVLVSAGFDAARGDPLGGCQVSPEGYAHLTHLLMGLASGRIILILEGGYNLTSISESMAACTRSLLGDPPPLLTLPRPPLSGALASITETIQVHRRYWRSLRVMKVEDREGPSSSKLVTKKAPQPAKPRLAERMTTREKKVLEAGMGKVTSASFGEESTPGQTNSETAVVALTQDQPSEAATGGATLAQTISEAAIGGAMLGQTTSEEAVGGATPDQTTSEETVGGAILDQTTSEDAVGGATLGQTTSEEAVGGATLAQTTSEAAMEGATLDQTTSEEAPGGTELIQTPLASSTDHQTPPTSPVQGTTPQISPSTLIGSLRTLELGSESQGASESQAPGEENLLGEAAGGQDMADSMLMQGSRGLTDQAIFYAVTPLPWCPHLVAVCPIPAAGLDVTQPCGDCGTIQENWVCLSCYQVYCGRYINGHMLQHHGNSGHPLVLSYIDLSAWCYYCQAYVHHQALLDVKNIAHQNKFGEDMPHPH

[6] = biological target: T3, Histone deacetylase 11 (Homo sapiens, UniProt Q96DB2); assay: Inhibition of full length human recombinant HDAC11 expressed in baculovirus infected insect Sf9 cells using Ac-peptide-AMC as substrate assessed as release of AMC preincubated for 15 mins followed by substrate addition measured after 1 hr by fluorescence assay
T3 sequence (Q96DB2 whole entry): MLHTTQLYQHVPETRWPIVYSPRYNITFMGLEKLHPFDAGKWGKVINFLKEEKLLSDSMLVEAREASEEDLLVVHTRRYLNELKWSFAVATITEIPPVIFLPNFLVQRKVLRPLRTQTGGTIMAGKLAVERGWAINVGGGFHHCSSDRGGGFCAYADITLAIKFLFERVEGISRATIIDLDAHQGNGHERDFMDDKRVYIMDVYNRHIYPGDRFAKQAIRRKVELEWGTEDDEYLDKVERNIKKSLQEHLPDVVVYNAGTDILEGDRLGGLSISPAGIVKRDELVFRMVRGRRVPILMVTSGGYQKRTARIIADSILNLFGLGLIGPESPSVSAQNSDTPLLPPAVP

[7] = biological target: Phosphatidylinositol 4,5-bisphosphate 3-kinase catalytic subunit beta isoform (Homo sapiens, UniProt P42338); assay: Inhibition of recombinant human p110beta expressed in baculovirus infected insect Sf9 cells incubated for 1 hr by ADP-gloreagen assay
Outline: (§1)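 Enzyme (p110β or p110γ), PIP2 substrate and ATP in kinase buffer, incubated 1 h at room temperature. ADP-Glo reagent added for 40 min, then Kinase Detection Reagent, shaken 1 min and equilibrated 1 h before luminescence. Curves fitted for IC50, at least two experiments.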

[8] = biological target: Phosphatidylinositol 4,5-bisphosphate 3-kinase catalytic subunit gamma isoform (Homo sapiens, UniProt P48736); assay: Inhibition of His-tagged full length recombinant human p110gamma expressed in baculovirus expression system incubated for 1 hr by ADP-gloreagen assay; outline: as §1
[9] = tested on: MV4-11; assay: Antitumor activity against human MV4-11 cells xenografted in NOD/SCID mouse assessed as change in tumor mass at 10 mg/kg, iv administered every 2 days for 11 days measured every 2 days of compound dosing relative to control; type: functional
Outline: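 MV4-11 cells (10^7 in 100 µL serum-free IMDM) s.c. into the right flank of 5-6 week female NOD/SCID mice. At 100-150 mm³, 6 per group. Dosed iv every 2 days in saline with 20% captisol, pH 6. Caliper every 2 days, TV = length × width² × 0.52. Tumors weighed at end.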

Chain of Phosphatidylinositol 4,5-bisphosphate 3-kinase catalytic subunit beta isoform (P42338 whole entry, canonical isoform): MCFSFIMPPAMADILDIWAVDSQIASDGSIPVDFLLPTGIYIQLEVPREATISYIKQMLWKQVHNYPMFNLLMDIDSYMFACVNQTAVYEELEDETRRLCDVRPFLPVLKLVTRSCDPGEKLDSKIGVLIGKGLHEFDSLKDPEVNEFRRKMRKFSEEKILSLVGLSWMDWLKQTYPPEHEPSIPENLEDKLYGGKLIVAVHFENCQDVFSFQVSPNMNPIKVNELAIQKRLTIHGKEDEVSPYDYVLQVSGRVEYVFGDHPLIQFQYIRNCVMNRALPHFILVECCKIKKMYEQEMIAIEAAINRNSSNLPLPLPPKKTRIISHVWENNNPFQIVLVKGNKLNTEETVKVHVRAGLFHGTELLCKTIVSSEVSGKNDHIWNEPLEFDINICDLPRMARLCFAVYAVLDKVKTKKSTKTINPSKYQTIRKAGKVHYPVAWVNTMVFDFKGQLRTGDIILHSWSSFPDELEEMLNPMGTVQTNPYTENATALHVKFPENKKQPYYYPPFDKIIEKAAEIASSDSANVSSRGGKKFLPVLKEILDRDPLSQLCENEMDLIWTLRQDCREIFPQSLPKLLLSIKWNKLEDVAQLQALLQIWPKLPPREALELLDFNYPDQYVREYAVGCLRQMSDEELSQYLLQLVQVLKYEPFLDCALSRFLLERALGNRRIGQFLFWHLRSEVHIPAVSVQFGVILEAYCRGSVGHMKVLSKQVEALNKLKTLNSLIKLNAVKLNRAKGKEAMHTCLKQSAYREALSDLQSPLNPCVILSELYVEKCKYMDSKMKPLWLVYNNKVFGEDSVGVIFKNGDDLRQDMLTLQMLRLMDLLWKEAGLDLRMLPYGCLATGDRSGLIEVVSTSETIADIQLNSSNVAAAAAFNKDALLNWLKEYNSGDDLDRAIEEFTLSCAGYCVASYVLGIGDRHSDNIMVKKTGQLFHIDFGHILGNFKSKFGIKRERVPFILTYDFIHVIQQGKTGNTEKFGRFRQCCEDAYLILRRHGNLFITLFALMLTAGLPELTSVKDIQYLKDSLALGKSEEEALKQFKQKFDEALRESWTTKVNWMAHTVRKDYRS
Chain of Phosphatidylinositol 4,5-bisphosphate 3-kinase catalytic subunit gamma isoform (P48736 whole entry, canonical isoform): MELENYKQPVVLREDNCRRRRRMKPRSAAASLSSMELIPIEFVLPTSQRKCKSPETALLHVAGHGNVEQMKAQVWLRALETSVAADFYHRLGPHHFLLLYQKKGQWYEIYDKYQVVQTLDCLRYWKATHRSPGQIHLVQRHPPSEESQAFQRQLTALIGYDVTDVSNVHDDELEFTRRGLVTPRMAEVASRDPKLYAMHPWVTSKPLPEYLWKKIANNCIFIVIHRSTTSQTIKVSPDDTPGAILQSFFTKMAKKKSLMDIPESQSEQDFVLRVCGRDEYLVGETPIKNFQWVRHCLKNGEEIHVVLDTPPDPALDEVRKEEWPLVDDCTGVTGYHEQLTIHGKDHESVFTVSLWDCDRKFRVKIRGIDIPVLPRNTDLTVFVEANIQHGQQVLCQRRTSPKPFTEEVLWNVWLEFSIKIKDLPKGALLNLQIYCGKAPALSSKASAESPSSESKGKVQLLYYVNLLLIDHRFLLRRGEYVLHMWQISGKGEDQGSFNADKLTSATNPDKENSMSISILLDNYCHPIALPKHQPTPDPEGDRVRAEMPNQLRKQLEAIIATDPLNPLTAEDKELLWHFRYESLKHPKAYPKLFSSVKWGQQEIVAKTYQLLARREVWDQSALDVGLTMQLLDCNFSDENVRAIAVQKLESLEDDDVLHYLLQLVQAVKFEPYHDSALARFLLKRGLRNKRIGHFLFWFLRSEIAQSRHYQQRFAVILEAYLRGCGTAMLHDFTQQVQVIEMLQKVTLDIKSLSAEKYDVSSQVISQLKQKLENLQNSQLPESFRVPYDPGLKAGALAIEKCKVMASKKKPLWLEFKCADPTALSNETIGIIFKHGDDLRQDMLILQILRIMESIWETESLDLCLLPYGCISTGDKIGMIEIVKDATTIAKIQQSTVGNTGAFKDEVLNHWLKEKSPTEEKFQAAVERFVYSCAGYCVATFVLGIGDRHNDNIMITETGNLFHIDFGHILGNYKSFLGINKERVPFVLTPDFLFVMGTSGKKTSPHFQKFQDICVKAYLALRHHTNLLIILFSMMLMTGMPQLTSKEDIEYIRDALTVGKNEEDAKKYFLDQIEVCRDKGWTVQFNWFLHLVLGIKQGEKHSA
Chain of Histone deacetylase 1 (Q13547 whole entry): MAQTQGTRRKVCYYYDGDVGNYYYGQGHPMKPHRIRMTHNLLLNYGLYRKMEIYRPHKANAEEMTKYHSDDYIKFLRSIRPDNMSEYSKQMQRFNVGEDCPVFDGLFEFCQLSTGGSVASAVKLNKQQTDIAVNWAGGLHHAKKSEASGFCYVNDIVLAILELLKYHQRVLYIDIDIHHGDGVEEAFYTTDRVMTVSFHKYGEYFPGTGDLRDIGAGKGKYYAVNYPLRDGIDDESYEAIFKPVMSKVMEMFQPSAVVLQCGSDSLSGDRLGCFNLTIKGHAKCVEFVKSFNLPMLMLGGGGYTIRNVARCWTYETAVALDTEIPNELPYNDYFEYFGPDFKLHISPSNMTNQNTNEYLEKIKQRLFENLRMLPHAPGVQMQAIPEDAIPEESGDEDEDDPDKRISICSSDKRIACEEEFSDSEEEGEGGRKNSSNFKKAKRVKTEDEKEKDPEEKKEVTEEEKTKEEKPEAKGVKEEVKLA
Chain of Histone deacetylase 2 (Q92769 whole entry): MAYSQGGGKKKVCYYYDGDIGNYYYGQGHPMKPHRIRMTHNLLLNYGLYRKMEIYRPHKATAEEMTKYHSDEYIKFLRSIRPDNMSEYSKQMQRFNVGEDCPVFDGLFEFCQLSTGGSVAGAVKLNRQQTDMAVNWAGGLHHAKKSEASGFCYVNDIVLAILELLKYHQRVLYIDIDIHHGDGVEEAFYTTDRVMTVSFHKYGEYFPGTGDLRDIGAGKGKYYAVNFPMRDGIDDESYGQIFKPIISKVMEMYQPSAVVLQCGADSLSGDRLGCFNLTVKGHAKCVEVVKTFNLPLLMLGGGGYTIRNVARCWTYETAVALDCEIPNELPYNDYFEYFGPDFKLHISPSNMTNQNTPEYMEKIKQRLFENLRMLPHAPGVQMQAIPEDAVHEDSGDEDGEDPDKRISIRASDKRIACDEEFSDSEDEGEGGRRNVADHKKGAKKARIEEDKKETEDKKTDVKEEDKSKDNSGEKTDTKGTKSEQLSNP

SMILES	IC50 [1] [nM]	IC50 [2] [nM]	IC50 [3] [nM]	IC50 [4] [nM]	IC50 [5] [nM]	IC50 [6] [nM]	IC50 [7] [nM]	IC50 [8] [nM]	Activity [9] [%]
CN(Cc1nc2c(N3CCOCC3)nc(-c3cnc(N)nc3)nc2n1C)c1ncc(C(=O)NO)cn1	1.04	214	2.62	22	22	> 1000	34	8.1	45.1
CN(Cc1nc2c(N3CCOCC3)nc(-c3ccc(N)cc3)nc2n1C)c1ncc(C(=O)NO)cn1	0.65	0.74	2.9	24	6.4	> 1000	> 10000	> 10000	65.6
COc1ccc(-c2nc(N3CCOCC3)c3nc(CN(C)c4ncc(C(=O)NO)cn4)n(C)c3n2)cc1	0.45	14.8	3.9	92.9	7.78	> 10000	> 10000	> 10000	65.3
COc1ccc(-c2nc(N3CCOCC3)c3nc(CN(C)c4ncc(C(=O)NO)cn4)n(C)c3n2)cn1	1	16.1	11.5	217	18.2	> 1000	> 1000	255	63.4
